# Sampled rows, rich in hits. Any-hit rate of the full collection: about 1.6%.
# eIF4E 4G PPI: eIF4E/eIF4G interaction inhibition in translation initiation. TR-FRET eIF4E-eIF4GI(517-606) binding, 2 h. inhibition, % at 21.7 µM. 220,000 tested, 0.37% active. AID 782;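 also: 0% = full FRET control wells and 100% = background wells lacking eIF4GI fragment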
# 14-3-3 Bad PPI: disrupts binding of bovine 14-3-3 zeta to phospho-Bad peptide. P63103. TR-FRET 14-3-3zeta/Dy647-pBad peptide displacement, 1 h. 220,000 tested, 0.71% active. inhibition, % at 21.7 µM;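 active = inhibition above about 70%, limit read from the data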;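 also: 0% = full 14-3-3 plus peptide FRET controls and 100% = background without 14-3-3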
# p97 ATPase inh: inhibitors of human p97 ATPase. inhibition, % at 8 µM. 220,000 tested, 0.42% active. recombinant p97 ATPase, Kinase-Glo ATP luminescence, 3 h. P55072. AID 1481; in the data active = inhibition above about 15%;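 also: 0% = DMSO vehicle and 100% = wells lacking enzyme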
# p47phox inh: blocks human p47phox regulatory protein of NADPH oxidases; p47phox/p22phox peptide binding, fluorescence polarization, 2 h; inhibition, % at 24.7 µM; 220,000 tested, 0.53% active;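 also: 0% = p47phox with labelled peptide and 100% = labelled peptide alone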
# TbMetRS inhib: blocks T. brucei methionyl-tRNA synthetase activity. inhibition, % at 11.9 µM. purified T. brucei MetRS, ATP depletion, Kinase-Glo luminescence. 360,000 tested, 0.4% active;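 active = inhibition above a per-plate cutoff of the control wells' mean inhibition plus 3 SD, cut at about 5.5% in these data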;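 also: 0% = DMSO wells median and 100% = median of wells with control inhibitor compound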
#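 Material: T. brucei methionyl-tRNA synthetase, purified; reagent: substrates ATP, L-methionine and bulk Escherichia coli tRNA; dosing: 11.9 µM single point; timing: 15 min plus 2 h at 25 °C; detection: luminescence of leftover ATP; evaluation: % inhibition; control set: DMSO-only wells as low control; replicates: singlicate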
# SUMO HTRF inh: inhibitors of human SUMOylation (UBC9); 290,000 tested, 0.36% active; HTRF SUMOylation assay, SAE1/SAE2 + UBC9, in vitro; AID 2006; inhibition, % at 35 µM; in the data active = inhibition above about 50%, passing the limit was not always enough
# Starred values were filed as active, the others as inactive; nt = no result shown; [ ] = remark or other dose.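 The calls were made as follows, unless noted: active = inhibition above about 30% (limit read from the data); inactive = the rest.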
SMILES,eIF4E 4G PPI,14-3-3 Bad PPI,p97 ATPase inh,p47phox inh,TbMetRS inhib,SUMO HTRF inh
CC(C)(C)c1nnc(NS(=O)(=O)c2cc(Cl)ccc2Cl)s1,nt,nt,nt,nt,-0.6,20.2
CC(=O)NNc1cc(N2CCOCC2)nc(N2CCOCC2)n1,0.1,-6.0,1.2,0.1,-0.8,29.9
COCc1c(C(=O)OC)nnn1-c1ccc(C(F)(F)F)cc1[N+](=O)[O-],4.8,-9.7,1.5,1.1,-0.7,-0.3
CC[C@]12C(=O)N(C)C[C@H]([C@@H]3C(=O)N(C)C(=O)[C@@H]31)N2C(=O)c1ccc(Cl)c(Cl)c1,nt,nt,nt,nt,-0.4,nt
O=S(=O)(Nc1nc(-c2sccc2Cl)cs1)c1cc(Cl)ccc1Cl,9.0,87.5*,-2.1,-79.8,-1.4,18.5
CN1OC[C@@H]2CN[C@H](c3ccc(-c4cccc(F)c4)cc3)C[C@@H]21,nt,nt,nt,nt,-1.0,nt
CCC(C)(C)n1nnnc1C(c1ccc(O)c(OC)c1)N1CCc2ccccc2C1 (centres undefined),5.1,82.2*,5.2,-1.7,-0.6,1.9
NC(=S)N/N=C/c1coc2c(ccc3ccccc32)c1=O,10.0,89.0*[fluorescence artefact?],4.9,-15.0,0.6,41.2
CC(=O)N1C(=O)C(=C2C=C(C)OC(C)=C2)c2ccccc21,5.2,-1.6,-5.7,-57.5,-0.1,23.7
C#CCn1c(=NC(=O)c2ccc(Br)s2)sc2cc(NC(C)=O)ccc21,6.2,70.8*[fluorescence artefact?],0.8,18.0,-0.5,32.9
Cc1nc(C(F)(F)F)ccc1C(=O)N1CCCC(C)(C(=O)O)C1 (centres undefined),nt,nt,nt,nt,-0.3,nt
Oc1ccc2ccccc2c1CNc1cnc2ccccc2c1,2.5,10.8,4.1,-8.9,0.4,-0.5
CCCCC(=O)Nc1nn(CC(C)C)c2nc3ccccc3cc12,1.4,82.0*,-4.8,-16.3,0.4,19.7
Cc1cc(C)c(C)c(C(=O)CSc2nnc(-c3ccc4[nH]c(C)c(C)c4c3)o2)c1C,5.1,72.9*,-2.5,-14.9,-0.3,-2.0
COc1ccc(OC(=O)NCCc2ccccc2)cc1,1.1,-3.4,0.2,-13.0,-0.4,12.2
O=C(c1ccc2c(c1)CCC2)N1CCN(Cc2ccccc2)CC1,nt,nt,nt,nt,-0.1,nt
COc1cccc(C(=O)N2CCN(Cc3cc(Br)ccc3OC)CC2)c1,1.6,71.8*,-7.8,-8.0,0.2,-16.5
O=C(Nc1ccc(Cl)cc1)Nc1nnc(CSCc2ccccc2Cl)s1,0.9,3.3,6.2,-17.0,-0.9,17.2
COc1cccc(CSc2nc3ccncc3[nH]2)c1,3.2,2.2,-21.8,6.3,-1.2,0.7
O=C(Nc1sc2c(c1C(=O)c1ccc(Cl)cc1)CCCC2)c1cccnc1,7.7,70.9*,-9.9,-12.5,-1.1,-11.6
O=C(CSc1nnc(-c2ccc(F)cc2)o1)c1ccc2c(c1)OCCO2,-15.0,0.0,-0.4,-1.0,-1.8,0.0
CN1C(=O)c2cccc3c(S(=O)(=O)NCCc4ccccc4)ccc1c23,nt,nt,nt,nt,0.0,55.5*
O=C(CSc1nnc(-c2ccccc2)n1-c1ccccc1)c1ccc[nH]1,0.0,-3.0,-4.7,3.8,-0.5,-1.7
Cc1cccc(C)c1NC(=O)CN(C)C(=O)c1ccc(-n2cncn2)c([N+](=O)[O-])c1,nt,nt,nt,nt,0.0,nt
CCc1nc(NCCC(C)C)c2nnn(Cc3ccccc3)c2n1,nt,nt,nt,nt,-0.2,7.8
COc1ccc(Nc2ccc(OC)cc2)cc1,8.4,4.0,14.7*,-9.4,0.0,55.9*
c1ccc2c(c1)oc1c(NCCN3CCOCC3)ncnc12,1.7,57.9,2.7,-5.4,-0.7,10.6
COc1ccc(CN2CCOCCOCCOCC2)cc1,-2.5,0.6,-3.9,-6.5,0.1,-9.3
Cc1nnc(SCC(=O)Nc2cc(S(=O)(=O)N3CCOCC3)ccc2C)s1,nt,nt,nt,nt,-0.6,nt
CCOC(=O)c1nn(-c2ccc3c(c2)CCN3C(C)=O)cc1O,-1.6,-4.5,6.0,-9.6,0.1,52.5*

# Compound activity from PubChem.
